The values that follow come from ChEMBL document CHEMBL1641559, “Facile synthesis and biological evaluation of 3,3-diphenylpropanoyl piperazines as T-type calcium channel blockers” (Bioorg Med Chem Lett, 2011).

The term Kd denotes a measure of binding affinity in units of concentration. By inhibition is commonly meant the change of the read-out against control, counted positive when it falls. One may read the IC50 as the midpoint of a concentration-inhibition curve.

T1 sequence (O43497 whole entry): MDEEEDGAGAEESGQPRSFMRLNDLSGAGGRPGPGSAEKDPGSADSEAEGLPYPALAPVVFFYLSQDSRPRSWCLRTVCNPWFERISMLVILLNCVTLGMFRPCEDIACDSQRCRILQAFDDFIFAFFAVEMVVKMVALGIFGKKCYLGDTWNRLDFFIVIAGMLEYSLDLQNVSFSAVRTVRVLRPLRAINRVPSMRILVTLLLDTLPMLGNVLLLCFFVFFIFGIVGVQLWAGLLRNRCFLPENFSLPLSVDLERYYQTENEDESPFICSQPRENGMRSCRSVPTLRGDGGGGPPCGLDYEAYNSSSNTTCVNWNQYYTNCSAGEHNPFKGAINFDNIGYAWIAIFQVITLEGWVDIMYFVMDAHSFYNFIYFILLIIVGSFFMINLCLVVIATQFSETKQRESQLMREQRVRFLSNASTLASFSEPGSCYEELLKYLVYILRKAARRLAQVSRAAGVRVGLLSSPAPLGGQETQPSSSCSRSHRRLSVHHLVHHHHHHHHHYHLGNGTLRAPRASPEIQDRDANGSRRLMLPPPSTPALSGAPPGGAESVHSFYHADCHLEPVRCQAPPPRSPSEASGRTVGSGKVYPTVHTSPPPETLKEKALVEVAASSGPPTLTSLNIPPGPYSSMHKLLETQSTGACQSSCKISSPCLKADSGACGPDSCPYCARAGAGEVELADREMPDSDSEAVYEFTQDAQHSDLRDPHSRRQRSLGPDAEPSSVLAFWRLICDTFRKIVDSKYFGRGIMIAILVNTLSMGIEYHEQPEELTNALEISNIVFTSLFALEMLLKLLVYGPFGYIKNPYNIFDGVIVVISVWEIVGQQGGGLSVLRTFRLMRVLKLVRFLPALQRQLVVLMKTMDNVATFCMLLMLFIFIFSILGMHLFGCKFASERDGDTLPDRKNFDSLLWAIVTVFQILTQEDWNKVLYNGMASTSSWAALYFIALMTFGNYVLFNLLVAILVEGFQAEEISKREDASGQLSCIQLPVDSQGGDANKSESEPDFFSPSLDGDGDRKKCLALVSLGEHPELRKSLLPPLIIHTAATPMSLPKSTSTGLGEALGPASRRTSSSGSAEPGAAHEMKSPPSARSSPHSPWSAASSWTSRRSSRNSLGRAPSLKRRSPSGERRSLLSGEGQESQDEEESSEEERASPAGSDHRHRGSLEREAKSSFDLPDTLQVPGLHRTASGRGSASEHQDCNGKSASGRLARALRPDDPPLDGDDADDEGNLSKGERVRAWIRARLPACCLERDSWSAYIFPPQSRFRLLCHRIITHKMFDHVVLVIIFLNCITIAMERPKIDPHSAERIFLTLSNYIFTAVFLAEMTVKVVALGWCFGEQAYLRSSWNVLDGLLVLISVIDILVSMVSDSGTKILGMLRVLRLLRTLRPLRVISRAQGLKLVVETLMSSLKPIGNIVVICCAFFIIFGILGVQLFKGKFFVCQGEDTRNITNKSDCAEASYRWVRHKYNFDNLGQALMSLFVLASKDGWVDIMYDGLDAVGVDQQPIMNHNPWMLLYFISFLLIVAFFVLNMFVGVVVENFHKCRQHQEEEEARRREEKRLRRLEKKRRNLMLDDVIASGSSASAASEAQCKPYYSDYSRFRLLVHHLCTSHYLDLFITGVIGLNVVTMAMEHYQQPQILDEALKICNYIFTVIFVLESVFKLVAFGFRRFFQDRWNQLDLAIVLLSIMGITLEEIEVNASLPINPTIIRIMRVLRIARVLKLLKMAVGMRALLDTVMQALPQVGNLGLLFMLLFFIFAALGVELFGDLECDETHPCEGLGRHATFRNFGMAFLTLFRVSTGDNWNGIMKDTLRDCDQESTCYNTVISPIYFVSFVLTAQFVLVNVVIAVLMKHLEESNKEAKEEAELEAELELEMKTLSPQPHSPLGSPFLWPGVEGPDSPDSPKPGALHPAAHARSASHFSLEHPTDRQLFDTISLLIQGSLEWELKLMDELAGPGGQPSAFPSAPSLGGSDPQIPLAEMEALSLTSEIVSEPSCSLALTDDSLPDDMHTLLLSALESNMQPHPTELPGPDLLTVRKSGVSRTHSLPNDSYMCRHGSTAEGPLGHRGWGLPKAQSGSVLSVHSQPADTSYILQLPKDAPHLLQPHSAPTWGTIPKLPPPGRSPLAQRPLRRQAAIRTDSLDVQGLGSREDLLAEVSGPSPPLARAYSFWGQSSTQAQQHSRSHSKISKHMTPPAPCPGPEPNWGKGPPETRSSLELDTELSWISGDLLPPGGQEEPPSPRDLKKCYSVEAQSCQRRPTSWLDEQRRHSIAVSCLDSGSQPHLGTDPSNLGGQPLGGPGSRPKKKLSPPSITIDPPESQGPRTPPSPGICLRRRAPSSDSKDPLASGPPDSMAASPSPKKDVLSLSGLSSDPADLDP

The target in one test is T1, Voltage-dependent T-type calcium channel subunit alpha-1G (Homo sapiens, UniProt O43497). Kind of test: Inhibition of T-type alpha1G calcium channel. In outline:
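HEK293 cells stably expressing α1G and Kir2.1 were seeded at 4 × 10⁴ cells/well and used the next day. They were loaded with 5 µM fluo3/AM and 0.001% Pluronic F-127 for 60 min at room temperature in Hepes buffer (pH 7.4). Channels were activated by 70 mM KCl depolarization in buffer containing 10 mM CaCl₂, and the rise in intracellular Ca²⁺ was read by fluorescence (FDSS6000).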
For `O=c1[nH]c2ccccc2n1C1CCN(CCCC(c2ccc(F)cc2)c2ccc(F)cc2)CC1` [PIMOZIDE], the Kd was determined as 40 nM.

The target of another test is T1, Voltage-dependent T-type calcium channel subunit alpha-1G. As to the kind of experiment: Inhibition of T-type alpha1G calcium channel expressed in HEK293 cells assessed as Kcl-induced depolarization at 10 uM. The class given is cell-based. A digest of the protocol:
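HEK293 cells stably expressing alpha1G plus Kir2.1, grown in DMEM/10% FBS with penicillin, streptomycin, geneticin and puromycin at 37 °C, 5% CO2; seeded 4 × 10^4 cells/well, used next day. Loaded 60 min at room temperature with 5 µM fluo3/AM and 0.001% Pluronic F-127 in Hepes buffer (pH 7.4). Channels activated by 70 mM KCl with 10 mM CaCl2; rise in intracellular Ca2+ read by FDSS6000 fluorescence.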
As to `COC(=O)c1coc(CN2CCN(C(=O)CC(c3ccc(Br)cc3)c3cccc(F)c3)CC2)n1` (centres undefined), the inhibition is 36.6%. Take `Cc1ccc2nc(CN3CCN(C(=O)CC(c4ccccc4)c4ccc(F)cc4)CC3)oc2c1` (centres undefined): the inhibition was found to be 42.7%. Still for that read-out and setting: the same measure for `O=C(O)c1coc(CN2CCN(C(=O)CC(c3ccc(F)cc3)c3ccc(Cl)cc3)CC2)n1` (centres undefined): 3.62%; for `COC(=O)c1coc(CN2CCN(C(=O)CC(c3ccc(F)cc3)c3cccc(F)c3)CC2)n1` (centres undefined): 44.5%. Consider `COC(=O)c1coc(CN2CCN(C(=O)CC(c3ccccc3)c3ccc(Br)cc3)CC2)n1` (centres undefined), for which the inhibition was found to be 42.8%. Turning to `Cc1ccc2nc(CN3CCN(C(=O)CC(c4ccc(Br)cc4)c4cccc(F)c4)CC3)oc2c1` (centres undefined), the inhibition worked out at 18%. As for `Cc1ccc2nc(CN3CCN(C(=O)CC(c4ccc(F)cc4)c4ccc(Br)cc4)CC3)oc2c1` (centres undefined), the inhibition amounted to 11.2%. Consider `COC(=O)c1coc(CN2CCN(C(=O)CC(c3ccc(OC)cc3)c3cccc(F)c3)CC2)n1` (centres undefined), for which the inhibition amounted to 25.5%.

With `Cc1ccc2nc(CN3CCN(C(=O)CC(c4ccccc4)c4ccc(C(F)(F)F)cc4)CC3)oc2c1` (centres undefined), the inhibition stood at 22.4%. Still for that read-out and setting: the same measure for `Cc1ccc2nc(CN3CCN(C(=O)CC(c4ccc(C(F)(F)F)cc4)c4cccc(F)c4)CC3)oc2c1` (centres undefined): 26.4%; for `Cc1ccc2nc(CN3CCN(C(=O)CC(c4ccccc4)c4ccc(Br)cc4)CC3)oc2c1` (centres undefined): 13.6%. Same read-out and setting: the same measure for `COC(=O)c1coc(CN2CCN(C(=O)CC(c3ccc(F)cc3)c3ccc(Cl)cc3)CC2)n1` (centres undefined): 45.1%; for `O=C(CC(c1ccc(F)cc1)c1cccc(F)c1)N1CCN(Cc2nc(CO)co2)CC1` (centres undefined): 13.7%; for `COC(=O)c1coc(CN2CCN(C(=O)CC(c3ccc(F)cc3)c3ccc(C(F)(F)F)cc3)CC2)n1` (centres undefined): 51.8%. Still for that read-out and setting: the same measure for `COc1ccc(C(CC(=O)N2CCN(Cc3nc4ccc(C)cc4o3)CC2)c2ccc(F)cc2)cc1` (centres undefined): 23.3%. With `O=C(O)c1coc(CN2CCN(C(=O)CC(c3ccc(F)cc3)c3ccc(C(F)(F)F)cc3)CC2)n1` (centres undefined), the inhibition was 3.62%. Take `COC(=O)c1coc(CN2CCN(C(=O)CC(c3ccccc3)c3ccc(OC)cc3)CC2)n1` (centres undefined): the inhibition was found to be 22.8%.

For `COc1ccc(C(CC(=O)N2CCN(Cc3nc(C(=O)O)co3)CC2)c2ccc(F)cc2)cc1` (centres undefined), the inhibition amounted to 7.68%.

On to `O=C(CC(c1ccc(F)cc1)c1cccc(F)c1)N1CCN(Cc2nc(C(=O)N3CCOCC3)co2)CC1` (centres undefined), for which the inhibition stood at 36.9%. Regarding `Cc1ccc2nc(CN3CCN(C(=O)CC(c4ccccc4)c4ccc(Cl)cc4)CC3)oc2c1` (centres undefined), the inhibition came to 25.9%. `COC(=O)c1coc(CN2CCN(C(=O)CC(c3ccc(F)cc3)c3ccc(F)cc3)CC2)n1`: the inhibition is 33.5%.

Consider `COc1ccc(C(CC(=O)N2CCN(Cc3nc4ccc(C)cc4o3)CC2)c2ccccc2)cc1` (centres undefined), for which the inhibition stood at 63.5%. On to `COC(=O)c1coc(CN2CCN(C(=O)CC(c3ccc(F)cc3)c3ccc(Br)cc3)CC2)n1` (centres undefined), for which the inhibition came to 42.1%. Regarding `O=C(CC(c1ccc(C(F)(F)F)cc1)c1cccc(F)c1)N1CCN(Cc2nc(CO)co2)CC1` (centres undefined), the inhibition stood at 19.2%. Still for that read-out and setting: the same measure for `COC(=O)c1coc(CN2CCN(C(=O)CC(c3ccc(Cl)cc3)c3cccc(F)c3)CC2)n1` (centres undefined): 24.5%. With `O=C(CC(c1ccc(Cl)cc1)c1cccc(F)c1)N1CCN(Cc2nc(C(=O)N3CCOCC3)co2)CC1` (centres undefined), the inhibition came to 48.6%. On the same count and under the same terms, the same measure for `O=C(CC(c1ccc(Cl)cc1)c1cccc(F)c1)N1CCN(Cc2nc(CO)co2)CC1` (centres undefined): 19.2%. Consider `O=C(O)c1coc(CN2CCN(C(=O)CC(c3ccc(F)cc3)c3ccc(F)cc3)CC2)n1`, for which the inhibition turned out to be 3.84%. Turning to `O=C(O)c1coc(CN2CCN(C(=O)CC(c3ccc(F)cc3)c3ccc(Br)cc3)CC2)n1` (centres undefined), the inhibition came out at 5.42%. For `Cc1ccc2nc(CN3CCN(C(=O)CC(c4ccc(F)cc4)c4ccc(Cl)cc4)CC3)oc2c1` (centres undefined), the inhibition was 15.5%. For the molecule `Cc1ccc2nc(CN3CCN(C(=O)CC(c4ccc(F)cc4)c4cccc(F)c4)CC3)oc2c1` (centres undefined), the inhibition stood at 44.9%.

As for `O=C(CC(c1ccc(Br)cc1)c1cccc(F)c1)N1CCN(Cc2nc(CO)co2)CC1` (centres undefined), the inhibition worked out at 21.3%. Same read-out and setting: the same measure for `Cc1ccc2nc(CN3CCN(C(=O)CC(c4ccc(Cl)cc4)c4cccc(F)c4)CC3)oc2c1` (centres undefined): 32.2%; for `COC(=O)c1coc(CN2CCN(C(=O)CC(c3ccccc3)c3ccc(F)cc3)CC2)n1` (centres undefined): 27.7%; for `O=C(CC(c1ccc(Br)cc1)c1cccc(F)c1)N1CCN(Cc2nc(C(=O)N3CCOCC3)co2)CC1` (centres undefined): 44.6%. Turning to `COC(=O)c1coc(CN2CCN(C(=O)CC(c3ccccc3)c3ccc(C(F)(F)F)cc3)CC2)n1` (centres undefined), the inhibition came out at 60.4%. On to `COc1ccc(C(CC(=O)N2CCN(Cc3nc(CO)co3)CC2)c2cccc(F)c2)cc1` (centres undefined), for which the inhibition worked out at 4.9%. In the case of `COC(=O)c1coc(CN2CCN(C(=O)CC(c3ccc(C(F)(F)F)cc3)c3cccc(F)c3)CC2)n1` (centres undefined), the inhibition came out at 57.6%. As to `O=C(CC(c1ccc(C(F)(F)F)cc1)c1cccc(F)c1)N1CCN(Cc2nc(C(=O)N3CCOCC3)co2)CC1` (centres undefined), the inhibition came to 53.4%. As for `Cc1ccc2nc(CN3CCN(C(=O)CC(c4ccc(F)cc4)c4ccc(F)cc4)CC3)oc2c1`, the inhibition is 30.9%. On the same count and under the same terms, the same measure for `COc1ccc(C(CC(=O)N2CCN(Cc3nc4ccc(C)cc4o3)CC2)c2cccc(F)c2)cc1` (centres undefined): 52%; for `COC(=O)c1coc(CN2CCN(C(=O)CC(c3ccccc3)c3ccc(Cl)cc3)CC2)n1` (centres undefined): 35%. Take `COC(=O)c1coc(CN2CCN(C(=O)CC(c3ccc(F)cc3)c3ccc(OC)cc3)CC2)n1` (centres undefined): the inhibition was 24.5%. As to `Cc1ccc2nc(CN3CCN(C(=O)CC(c4ccc(F)cc4)c4ccc(C(F)(F)F)cc4)CC3)oc2c1` (centres undefined), the inhibition is 9.84%. The same measure, in the same setting: the same measure for `COc1ccc(C(CC(=O)N2CCN(Cc3nc(C(=O)N4CCOCC4)co3)CC2)c2cccc(F)c2)cc1` (centres undefined): 19.7%.

The target in a further test is Voltage-gated inwardly rectifying potassium channel KCNH2 (Homo sapiens, UniProt Q12809). As to the kind of experiment: Inhibition of human hERG. (In general: hERG is a cardiac potassium channel; its block is linked to QT prolongation.)
Sequence of Voltage-gated inwardly rectifying potassium channel KCNH2 (Q12809 whole entry): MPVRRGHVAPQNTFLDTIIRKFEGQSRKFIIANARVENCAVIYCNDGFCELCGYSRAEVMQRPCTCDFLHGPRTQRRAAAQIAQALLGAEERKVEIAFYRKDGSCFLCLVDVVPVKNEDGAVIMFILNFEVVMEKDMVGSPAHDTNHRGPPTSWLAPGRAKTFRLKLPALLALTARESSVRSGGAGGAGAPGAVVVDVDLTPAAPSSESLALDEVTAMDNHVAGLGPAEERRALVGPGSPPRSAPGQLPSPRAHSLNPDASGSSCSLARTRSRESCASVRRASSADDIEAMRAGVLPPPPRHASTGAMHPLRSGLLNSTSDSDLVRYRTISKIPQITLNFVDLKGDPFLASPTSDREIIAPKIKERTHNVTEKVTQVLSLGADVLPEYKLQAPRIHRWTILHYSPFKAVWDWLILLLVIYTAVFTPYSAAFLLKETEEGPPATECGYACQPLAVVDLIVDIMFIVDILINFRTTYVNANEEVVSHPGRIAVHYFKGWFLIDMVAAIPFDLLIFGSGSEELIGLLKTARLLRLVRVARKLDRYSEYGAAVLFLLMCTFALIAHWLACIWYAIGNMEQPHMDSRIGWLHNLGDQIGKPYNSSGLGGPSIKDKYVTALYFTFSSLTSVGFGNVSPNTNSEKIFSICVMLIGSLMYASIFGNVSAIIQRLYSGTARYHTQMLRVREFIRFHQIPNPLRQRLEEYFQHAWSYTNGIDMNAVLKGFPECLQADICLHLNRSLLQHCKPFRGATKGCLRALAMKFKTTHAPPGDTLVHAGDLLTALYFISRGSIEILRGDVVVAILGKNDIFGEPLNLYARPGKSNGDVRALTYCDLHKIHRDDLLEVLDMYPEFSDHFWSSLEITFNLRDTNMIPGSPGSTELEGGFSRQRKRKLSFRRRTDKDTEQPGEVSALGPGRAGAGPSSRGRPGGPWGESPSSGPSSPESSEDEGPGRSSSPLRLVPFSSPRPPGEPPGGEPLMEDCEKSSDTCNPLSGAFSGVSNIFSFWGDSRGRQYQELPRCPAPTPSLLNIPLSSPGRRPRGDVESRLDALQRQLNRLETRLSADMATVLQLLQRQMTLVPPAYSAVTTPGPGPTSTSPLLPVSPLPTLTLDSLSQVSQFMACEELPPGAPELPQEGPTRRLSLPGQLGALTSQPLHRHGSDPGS
In the case of `COC(=O)c1coc(CN2CCN(C(=O)CC(c3ccc(F)cc3)c3ccc(Br)cc3)CC2)n1` (centres undefined), the IC50 came to 2230 nM.

In a further test the target is T1, Voltage-dependent T-type calcium channel subunit alpha-1G. As to the kind of experiment: Inhibition of T-type alpha1G calcium channel expressed in HEK293 cells by whole-cell patch-clamp method.
Take `Cc1ccc2nc(CN3CCN(C(=O)CC(c4ccccc4)c4ccc(F)cc4)CC3)oc2c1` (centres undefined): the IC50 came out at 1290 nM.

Take `COC(=O)c1coc(CN2CCN(C(=O)CC(c3ccccc3)c3ccc(Br)cc3)CC2)n1` (centres undefined): the IC50 is 21100 nM. Regarding `COC(=O)c1coc(CN2CCN(C(=O)CC(c3ccc(F)cc3)c3ccc(Cl)cc3)CC2)n1` (centres undefined), the IC50 is 8800 nM. Take `COC(=O)c1coc(CN2CCN(C(=O)CC(c3ccc(F)cc3)c3ccc(C(F)(F)F)cc3)CC2)n1` (centres undefined): the IC50 came to 1730 nM. The same measure, in the same setting: the same measure for `COc1ccc(C(CC(=O)N2CCN(Cc3nc4ccc(C)cc4o3)CC2)c2ccccc2)cc1` (centres undefined): 2480 nM; for `COC(=O)c1coc(CN2CCN(C(=O)CC(c3ccc(F)cc3)c3ccc(Br)cc3)CC2)n1` (centres undefined): 830 nM; for `COC(=O)c1coc(CN2CCN(C(=O)CC(c3ccccc3)c3ccc(C(F)(F)F)cc3)CC2)n1` (centres undefined): 17000 nM.
